Test: Safety and tolerability
Format: in vivo, Japanese patients
Settings: for Stomatitis / Subdural hematoma / Syncope / Thrombocytopenia / Tumor-associated fever / Vomiting / Anemia / Bone pain / Constipation / Corneal erosion / Cough / Diarrhea / Disseminated intravascular coagulation / Dysesthesia / Dysgeusia / ECG prolonged QT interval / Elevated ALT / Elevated AST / Elevated blood creatine phosphokinase / Elevated blood lactate dehydrogenase / Elevated liver enzymes (ALT, AST, and alkaline phosphatase) / Epistaxis / Febrile neutropenia / Headache / Hematoma / Hypertension / Hypokalemia / Hypotension / Hypoxia / Increased amylase / Insomnia / Lung infection / Nausea / Pleural effusion / Pneumonia / Pyrexia / Rash / Renal impairment / Sepsis / Somnolence: N = 24
Outline: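 In this open-label study, once-daily oral dosing escalated 20–300 mg/d by Bayesian continual reassessment. DLTs were judged from Cycles 0 and 1, and MTD/RD came from the posterior mean DLT rate plus investigator assessment. Treatment-emergent AEs were graded by NCI-CTCAE v4.0 for seriousness, duration and relatedness. The safety analysis set comprised all patients given ≥1 dose.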

CCc1nc(C(N)=O)c(Nc2ccc(N3CCC(N4CCN(C)CC4)CC3)c(OC)c2)nc1NC1CCOCC1 [gilteritinib]
Stomatitis (Grade 1-2): 5 (20.8%) n (%) | Subdural hematoma (Grade 1-2): 1 (4.2%) n (%) | Syncope (Grade 1-2): 0 n (%) | Thrombocytopenia (Grade 1-2): 0 n (%) | Tumor-associated fever (Grade 1-2): 2 (8.3%) n (%) | Vomiting (Grade 1-2): 2 (8.3%) n (%) | Anemia (Grade 3): 2 (8.3%) n (%) | Bone pain (Grade 3): 1 (4.2%) n (%) | Constipation (Grade 3): 0 n (%) | Corneal erosion (Grade 3): 0 n (%) | Cough (Grade 3): 0 n (%) | Diarrhea (Grade 3): 1 (4.2%) n (%) | Disseminated intravascular coagulation (Grade 3): 3 (12.5%) n (%) | Dysesthesia (Grade 3): 0 n (%) | Dysgeusia (Grade 3): 0 n (%) | ECG prolonged QT interval (Grade 3): 1 (4.2%) n (%) | Elevated ALT (Grade 3): 0 n (%) | Elevated AST (Grade 3): 0 n (%) | Elevated blood creatine phosphokinase (Grade 3): 2 (8.3%) n (%) | Elevated blood lactate dehydrogenase (Grade 3): 1 (4.2%) n (%) | Elevated liver enzymes (ALT, AST, and alkaline phosphatase) (Grade 3): 0 n (%) | Epistaxis (Grade 3): 0 n (%) | Febrile neutropenia (Grade 3): 3 (12.5%) n (%) | Headache (Grade 3): 0 n (%) | Hematoma (Grade 3): 0 n (%) | Hypertension (Grade 3): 0 n (%) | Hypokalemia (Grade 3): 1 (4.2%) n (%) | Hypotension (Grade 3): 0 n (%) | Hypoxia (Grade 3): 0 n (%) | Increased amylase (Grade 3): 1 (4.2%) n (%) | Insomnia (Grade 3): 0 n (%) | Lung infection (Grade 3): 1 (4.2%) n (%) | Nausea (Grade 3): 0 n (%) | Pleural effusion (Grade 3): 0 n (%) | Pneumonia (Grade 3): 3 (12.5%) n (%) | Pyrexia (Grade 3): 0 n (%) | Rash (Grade 3): 0 n (%) | Renal impairment (Grade 3): 0 n (%) | Sepsis (Grade 3): 1 (4.2%) n (%) | Somnolence (Grade 3): 0 n (%) | Stomatitis (Grade 3): 0 n (%) | Subdural hematoma (Grade 3): 0 n (%) | Syncope (Grade 3): 2 (8.3%) n (%) | Thrombocytopenia (Grade 3): 2 (8.3%) n (%) | Tumor-associated fever (Grade 3): 0 n (%) | Vomiting (Grade 3): 0 n (%) | Anemia (Grade 4): 0 n (%) | Bone pain (Grade 4): 0 n (%) | Constipation (Grade 4): 0 n (%) | Corneal erosion (Grade 4): 0 n (%) | Cough (Grade 4): 0 n (%) | Diarrhea (Grade 4): 0 n (%) | Disseminated intravascular coagulation (Grade 4): 0 n (%) | Dysesthesia (Grade 4): 0 n (%) | Dysgeusia (Grade 4): 0 n (%) | ECG prolonged QT interval (Grade 4): 0 n (%) | Elevated ALT (Grade 4): 0 n (%) | Elevated AST (Grade 4): 0 n (%) | Elevated blood creatine phosphokinase (Grade 4): 1 (4.2%) n (%) | Elevated blood lactate dehydrogenase (Grade 4): 0 n (%) | Elevated liver enzymes (ALT, AST, and alkaline phosphatase) (Grade 4): 0 n (%) | Epistaxis (Grade 4): 0 n (%) | Febrile neutropenia (Grade 4): 0 n (%) | Headache (Grade 4): 0 n (%) | Hematoma (Grade 4): 0 n (%) | Hypertension (Grade 4): 0 n (%) | Hypokalemia (Grade 4): 0 n (%) | Hypotension (Grade 4): 0 n (%) | Hypoxia (Grade 4): 0 n (%) | Increased amylase (Grade 4): 0 n (%) | Insomnia (Grade 4): 0 n (%) | Lung infection (Grade 4): 0 n (%) | Nausea (Grade 4): 0 n (%) | Pleural effusion (Grade 4): 0 n (%) | Pneumonia (Grade 4): 0 n (%) | Pyrexia (Grade 4): 0 n (%) | Rash (Grade 4): 0 n (%) | Renal impairment (Grade 4): 0 n (%) | Sepsis (Grade 4): 0 n (%) | Somnolence (Grade 4): 0 n (%) | Stomatitis (Grade 4): 0 n (%) | Subdural hematoma (Grade 4): 0 n (%) | Syncope (Grade 4): 0 n (%) | Thrombocytopenia (Grade 4): 2 (8.3%) n (%) | Tumor-associated fever (Grade 4): 0 n (%) | Vomiting (Grade 4): 0 n (%) | Anemia (Grade 5): 0 n (%) | Bone pain (Grade 5): 0 n (%) | Constipation (Grade 5): 0 n (%) | Corneal erosion (Grade 5): 0 n (%) | Cough (Grade 5): 0 n (%) | Diarrhea (Grade 5): 0 n (%) | Disseminated intravascular coagulation (Grade 5): 0 n (%) | Dysesthesia (Grade 5): 0 n (%) | Dysgeusia (Grade 5): 0 n (%) | ECG prolonged QT interval (Grade 5): 0 n (%) | Elevated ALT (Grade 5): 0 n (%) | Elevated AST (Grade 5): 0 n (%) | Elevated blood creatine phosphokinase (Grade 5): 0 n (%) | Elevated blood lactate dehydrogenase (Grade 5): 0 n (%) | Elevated liver enzymes (ALT, AST, and alkaline phosphatase) (Grade 5): 0 n (%) | Epistaxis (Grade 5): 0 n (%) | Febrile neutropenia (Grade 5): 0 n (%) | Headache (Grade 5): 0 n (%) | Hematoma (Grade 5): 0 n (%) | Hypertension (Grade 5): 0 n (%) | Hypokalemia (Grade 5): 0 n (%) | Hypotension (Grade 5): 0 n (%) | Hypoxia (Grade 5): 0 n (%) | Increased amylase (Grade 5): 0 n (%) | Insomnia (Grade 5): 0 n (%) | Lung infection (Grade 5): 0 n (%) | Nausea (Grade 5): 0 n (%) | Pleural effusion (Grade 5): 0 n (%) | Pneumonia (Grade 5): 0 n (%) | Pyrexia (Grade 5): 0 n (%) | Rash (Grade 5): 0 n (%) | Renal impairment (Grade 5): 0 n (%) | Sepsis (Grade 5): 0 n (%) | Somnolence (Grade 5): 0 n (%) | Stomatitis (Grade 5): 0 n (%) | Subdural hematoma (Grade 5): 1 (4.2%) n (%) | Syncope (Grade 5): 0 n (%) | Thrombocytopenia (Grade 5): 0 n (%) | Tumor-associated fever (Grade 5): 0 n (%) | Vomiting (Grade 5): 0 n (%) | patients who experienced at least 1 AE (SAF, all doses): 24 patients | patients with AEs resulting in permanent discontinuation of gilteritinib (all doses, 6 of 24 patients): 25% | patients with serious AEs (all doses, 7 of 24 patients): 29.2% | patients with drug-related grade ≥3 AEs (all doses, 9 patients): 37.5% | Drug-related AE: pyrexia (all doses, n = 3/24): 12.5% | grade ≥3 AE: disseminated intravascular coagulation (all doses, n = 3/24): 12.5% | grade ≥3 AE: elevated blood creatine phosphokinase (all doses, n = 3/24): 12.5% | grade ≥3 AE: febrile neutropenia (all doses, n = 3/24): 12.5% | grade ≥3 AE: pneumonia (all doses, n = 3/24): 12.5% | Drug-related AE: diarrhea (all doses, n = 4/24): 16.7% | Drug-related AE: hypertension (all doses, n = 4/24): 16.7% | Drug-related AE: stomatitis (all doses, n = 4/24): 16.7% | Drug-related AE: thrombocytopenia (all doses, n = 4/24): 16.7% | grade ≥3 AE: thrombocytopenia (all doses, n = 4/24): 16.7% | Drug-related AE: renal impairment (all doses, n = 5/24): 20.8% | Drug-related AE: elevated blood lactate dehydrogenase (all doses, n = 6/24): 25% | Drug-related AE: elevated blood creatine phosphokinase (all doses, n = 7/24): 29.2% | Drug-related AE: elevated liver enzyme levels (all doses, n = 8/24): 33.3% | patients with grade ≥3 AEs (all doses, n = 16/24): 66.7% | patients with at least 1 treatment-related AE (all doses, n = 22/24): 91.7% | AE: febrile neutropenia (any grade, all doses, n = 5/24): 20.8% | AE: hypertension (any grade, all doses, n = 5/24): 20.8% | AE: renal impairment (any grade, all doses, n = 5/24): 20.8% | AE: stomatitis (any grade, all doses, n = 5/24): 20.8% | AE: diarrhea (any grade, all doses, n = 7/24): 29.2% | AE: pyrexia (any grade, all doses, n = 7/24): 29.2% | AE: elevated blood lactate dehydrogenase (any grade, all doses, n = 8/24): 33.3% | AE: elevated blood creatine phosphokinase (any grade, all doses, n = 9/24): 37.5% | AE: elevated liver enzymes (ALT, AST, alkaline phosphatase) (any grade, all doses, n = 9/24): 37.5% | drug-related AE leading to treatment discontinuation: pneumonia (n = 2/24): 8.3% | drug-related grade ≥3 AE: pneumonia (n = 2, 40 and 300 mg/d): 8.3% | drug-related grade ≥3 AE: anemia (n = 2, 200 and 300 mg/d): 8.3% | drug-related grade ≥3 AE: febrile neutropenia (n = 2, 200 and 300 mg/d): 8.3% | drug-related grade ≥3 AE: increased blood creatine phosphokinase (n = 3, 200 and 300 mg/d): 12.5% | drug-related grade ≥3 AE: thrombocytopenia (n = 4, 200 and 300 mg/d): 16.7% | patients who experienced DLTs during Cycle 0 and Cycle 1 (of the 24 patients in the SAF): 3 patients | maximum tolerated dose (MTD) (once-daily oral, Bayesian CRM and investigator opinion): 200 mg/day | recommended dose (RD) (once-daily oral, for subsequent studies): 120 mg/day

— PMC6172068 (Cancer Science, 2018)
